The record followed here is ChEMBL document CHEMBL1909507, “Substituted phenyl 4-(2-oxoimidazolidin-1-yl)benzenesulfonamides as antimitotics. Antiproliferative, antiangiogenic and antitumoral activity, and quantitative structure-activity relationships” (Eur J Med Chem, 2011).

For one assay, the system named is M21. Description: Antiproliferative activity against human M21 cells after 48 hrs by SRB assay. It counts as functional, cell-based. The following applies: M21, 48 h. The method, boiled down: (§1)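 Adherent cells were seeded per line (e.g. HT-29 5000, M21 3500, MCF7 7500, CHO and CHO-VV 3-2 and CHO-TAX 5-6 1000 cells/well) and grown 24 h at 37 °C, 5% CO₂. DMSO-solubilized drug was diluted in medium and added at 1000–0.98 nM for 48 h. Cells were fixed with cold 10% TCA and stained with 0.1% sulforhodamine B, with absorbance read at 530–565 nm.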

A further assay relates to HT-29. The assay can be described thus: Antiproliferative activity against human HT-29 cells after 48 hrs by SRB assay. It counts as functional, cell-based. The following applies: HT-29, 48 h. The method, boiled down: as §1
(In SRB staining, fixed cells bind dye roughly in proportion to their protein.)

Another assay deals with MCF7. Description: Antiproliferative activity against human MCF7 cells after 48 hrs by SRB assay. It counts as functional, cell-based. As to conditions: MCF7, 48 h. The gist of the method: as §1
Another assay concerns MDA-MB-231. Description: Displacement of N,N'-ethylenebis(iodoacetamide) from beta-tubulin colchicine-binding site in human MDA-MB-231 cells at 1000 times IC50 preincubated for 2 hrs before N,N'-ethylenebis(iodoacetamide) addition measured after 1.5 hrs by chemiluminescence assay. It counts as cell-based. The gist of the method:
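EBI (100, final) was added for 1.5 h at 37 °C with drug present; control was 0.5% DMSO. Sonicated lysates (20 µg protein) were run on 10% SDS-PAGE and blotted with anti-β-tubulin TUB 2.1. The β-tubulin–EBI adduct was scored by ECL.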

Assay [1] can be described thus: Antiproliferative activity against mouse B16F0 after 48 hrs by SRB assay.
Assay [2] can be described thus: Antiproliferative activity against mouse P388D1 after 48 hrs by SRB assay. The following applies: P388D1, 48 h.
The nature of assay [3]: Antiproliferative activity against human multidrug-resistant CEM/VLB cells after 48 hrs by SRB assay. It counts as functional.
In another assay the test system is CCRF-CEM. Description: Ratio of IC50 for human multidrug-resistant CEM/VLB cells to IC50 for human CEM cells. It counts as functional. The gist of the method:
(§2)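 Each ratio is the IC50 in the resistant line divided by the IC50 in its parental line (CHO for CHO-TAX 5-6 and CHO-VV 3-2; CEM for CEM-VLB).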

In the next assay the test system is CHO-VV 3-2. The assay can be described thus: Ratio of IC50 for colchicine and vinblastine-resistant CHO-VV 3-2 cells to IC50 for CHO cells. It counts as functional, Cricetulus griseus. The method, boiled down: as §2
A further assay concerns CHO-TAX 5-6. Description: Ratio of IC50 for paclitaxel-resistant CHO-TAX 5-6 cells to IC50 for CHO cells. It counts as functional, Cricetulus griseus. The method, boiled down: as §2

The source made the active and inactive calls. The rule behind the calls is not given here.

Usually IC50 stands for the concentration that gives 50% inhibition. Low values mean inhibition by little substance, high ones a need for much substance. For the compound `N#CCc1ccc(NS(=O)(=O)c2ccc(N3CCNC3=O)cc2)cc1`, the IC50 with M21, with HT-29 and with MCF7 was over 1000 nM each time.
For `COc1ccc(NS(=O)(=O)c2ccc(N3CCNC3=O)cc2)cc1OC`, the results for the half-inhibitory concentration (IC50) in the assay with M21, in the assay on HT-29 and in the assay on MCF7 were 340 nM, 520 nM and 610 nM, respectively.
For the compound `O=C(CI)NCCNC(=O)CI`, the outcome with MDA-MB-231 was inactive.
Regarding `CC(C)(C)c1ccc(NS(=O)(=O)c2ccc(N3CCNC3=O)cc2)cc1`, the IC50 in the assay on M21, with HT-29 and in the assay on MCF7 was over 1000 nM each time.
Consider `O=C1NCCN1c1ccc(S(=O)(=O)Nc2ccc(OC(F)F)cc2)cc1`, for which the IC50 in the assay with M21 was found to be 410 nM; in the assay on HT-29, 650 nM; in the assay with MCF7, 760 nM.
For `CCCCc1ccc(NS(=O)(=O)c2ccc(N3CCNC3=O)cc2)cc1`, in that order: 450 nM, 610 nM and 770 nM.
As to `Cc1ccc(NS(=O)(=O)c2ccc(N3CCNC3=O)cc2)cc1C`, the values for the 50% inhibitory concentration (IC50) in the assay with M21, in the assay with HT-29 and with MCF7 were 94 nM, 230 nM and 230 nM, respectively.
For `CCCCCCOc1ccc(NS(=O)(=O)c2ccc(N3CCNC3=O)cc2)cc1`, the IC50 in the assay with M21, in the assay with HT-29 and in the assay on MCF7 was over 1000 nM each time.
For `O=C1NCCN1c1ccc(S(=O)(=O)Nc2ccc(I)cc2)cc1`, the IC50 stood at 260 nM with M21, 650 nM in the assay with HT-29 and 600 nM with MCF7.
Take `O=C1NCCN1c1ccc(S(=O)(=O)Nc2ccc(Br)cc2)cc1`: the values for the IC50 in the assay on M21, with HT-29 and with MCF7 were 130 nM, 300 nM and 240 nM, respectively.
For `O=C1NCCN1c1ccc(S(=O)(=O)Nc2cccc(Oc3ccccc3)c2)cc1` the same measures were 83 nM, 200 nM and 220 nM.
For `O=C1NCCN1c1ccc(S(=O)(=O)Nc2ccc(F)cc2)cc1`, in that order: 230 nM, 370 nM and 690 nM.
For `CCCCOc1ccc(NS(=O)(=O)c2ccc(N3CCNC3=O)cc2)cc1`, the IC50 in the assay with M21 worked out at 580 nM; in the assay with HT-29, 630 nM; in the assay with MCF7, 870 nM.
For `Cc1ccc(NS(=O)(=O)c2ccc(N3CCNC3=O)cc2)c(C)c1` the same measures were 150 nM, 180 nM and 230 nM.
As for `Cc1cccc(NS(=O)(=O)c2ccc(N3CCNC3=O)cc2)c1C`, the IC50 came out at 110 nM with M21, 190 nM in the assay on HT-29 and 230 nM in the assay on MCF7.
Regarding `CC(C)(C)c1cc(NS(=O)(=O)c2ccc(N3CCNC3=O)cc2)cc(C(C)(C)C)c1`, the IC50 in the assay on M21, with HT-29 and in the assay on MCF7 was over 1000 nM throughout.
Take `O=C1NCCN1c1ccc(S(=O)(=O)Nc2ccccc2)cc1`: the IC50 was determined as 200 nM with M21, 280 nM in the assay on HT-29 and 470 nM in the assay on MCF7.
Regarding `CCCCCCCc1ccc(NS(=O)(=O)c2ccc(N3CCNC3=O)cc2)cc1`, the IC50 in the assay with M21, with HT-29 and with MCF7 was over 1000 nM throughout.
In the case of `O=C1NCCN1c1ccc(S(=O)(=O)Nc2ccc(Cl)cc2)cc1`, the IC50 in the assay with M21 amounted to 90 nM; in the assay with HT-29, 220 nM; in the assay with MCF7, 170 nM.
For `Cc1ccc(NS(=O)(=O)c2ccc(N3CCNC3=O)cc2)cc1`, in that order: 260 nM, 480 nM and 610 nM.
On to `CCC(C)c1ccc(NS(=O)(=O)c2ccc(N3CCNC3=O)cc2)cc1` (stereo not given), for which the IC50 with M21, with HT-29 and with MCF7 was over 1000 nM each time.
With `COc1ccc(NS(=O)(=O)c2ccc(N3CCNC3=O)cc2)cc1`, the half-inhibitory concentration (IC50) in the assay with M21 was 580 nM; in the assay with HT-29 it was 800 nM; in the assay on MCF7, over 1000 nM.
Consider `CC(=O)O[C@H]1C(=O)[C@@]2(C)[C@H]([C@H](OC(=O)c3ccccc3)[C@]3(O)C[C@H](OC(=O)[C@H](O)[C@@H](NC(=O)c4ccccc4)c4ccccc4)C(C)=C1C3(C)C)[C@]1(OC(C)=O)CO[C@@H]1C[C@@H]2O` [PACLITAXEL], for which the IC50 is 28 nM in [1] and 35 nM in assay [2].
As for `COc1cc2c(c(OC)c1OC)-c1ccc(OC)c(=O)cc1[C@@H](NC(C)=O)CC2` [COLCHICINE], the IC50 was 13 nM in assay [1], 28 nM in assay [2] and 360 nM in [3].
Regarding `O=C1NCCN1c1ccc(S(=O)(=O)Nc2ccc(F)c(F)c2)cc1`, the figures for the IC50 in the assay on M21, in the assay with HT-29 and with MCF7 were 220 nM, 350 nM and 620 nM, respectively.
In the case of `O=C1NCCN1c1ccc(S(=O)(=O)Nc2ccc3c(c2)Cc2ccccc2-3)cc1`, the IC50 in the assay with M21 came out at 370 nM; in the assay on HT-29 it was 450 nM; in the assay with MCF7 it was 480 nM.
`CC[C@]1(O)C[C@@H]2CN(CCc3c([nH]c4ccccc34)[C@@](C(=O)OC)(c3cc4c(cc3OC)N(C)[C@H]3[C@@](O)(C(=O)OC)[C@H](OC(C)=O)[C@]5(CC)C=CCN6CC[C@]43[C@@H]65)C2)C1` [VINBLASTINE]: the values for the IC50 in [1], in [2] and in assay [3] were 0.099 nM, 1.8 nM and 600 nM, respectively. Moreover, the “Ratio IC50” value in the assay with CCRF-CEM came to 1579; in the assay with CHO-VV 3-2 it was 3.9; in the assay on CHO-TAX 5-6, 0.41.
For the compound `COc1ccccc1NS(=O)(=O)c1ccc(N2CCNC2=O)cc1`, the IC50 was determined as 300 nM in the assay on M21, 550 nM in the assay with HT-29 and 770 nM with MCF7.
On to `O=C1NCCN1c1ccc(S(=O)(=O)Nc2ccc3c(c2)CCC3)cc1`, for which the concentration for half-maximal inhibition (IC50) with M21 is 130 nM; in the assay on HT-29, 190 nM; in the assay with MCF7, 240 nM.
For `O=C1NCCN1c1ccc(S(=O)(=O)Nc2ccc(C3CCCCC3)cc2)cc1`, in that order: over 1000 nM, over 1000 nM and over 1000 nM.
For `Cc1ccccc1NS(=O)(=O)c1ccc(N2CCNC2=O)cc1` the same measures were 150 nM, 200 nM and 280 nM.
For `O=C1NCCN1c1ccc(S(=O)(=O)Nc2ccc3c(c2)OCO3)cc1`, in that order: 190 nM, 280 nM and 460 nM.
For the compound `CCCCCc1ccc(NS(=O)(=O)c2ccc(N3CCNC3=O)cc2)cc1`, the IC50 in the assay with M21 is 870 nM; in the assay with HT-29, 990 nM; in the assay on MCF7, over 1000 nM.
Turning to `CCc1ccc(NS(=O)(=O)c2ccc(N3CCNC3=O)cc2)cc1`, the IC50 was found to be 480 nM in the assay with M21, 660 nM with HT-29 and 810 nM in the assay on MCF7.
For `CCc1ccccc1NS(=O)(=O)c1ccc(N2CCNC2=O)cc1`, the IC50 turned out to be 180 nM with M21, 240 nM in the assay with HT-29 and 350 nM in the assay on MCF7.
